# Measurements: publication PMC3205972 (Journal of medicinal chemistry, 2009)
# Where two headings read alike, the source gives them in different places.
# Assays:
# [1] = system: Normal Cell Lines (Wi38, WS1, NHDF); test: MTT colorimetric assay, mean over three normal cell lines; assay type: cell-based; conditions: read-out: IC50 In Vitro Growth Inhibitory Values, Normal Cell Lines, Mean ± SEM
# [2] = system: cancer versus normal cell lines; test: In vitro therapeutic ratio, cancer versus normal cell lines; assay type: cell-based
# How it was run: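 MTT colorimetric growth assay on human cancer and normal cell lines. Cells were plated for 24 h at 10,000 to 40,000 cells/mL, depending on cell type, then cultured 72 h with or without test compound. Formazan from mitochondrial MTT reduction was read at 570 nm (reference 630 nm), in sextuplicate. The ratio compares MTT growth-inhibitory IC50 between normal and cancer cells.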
# [3] = system: U373 GBM cells; test: Quantitative videomicroscopy: cell growth; assay type: cell-based, human; conditions: 5 μM, 72 h
# [4] = system: A549 NSCLC cells; test: Quantitative videomicroscopy: cell growth; assay type: cell-based, human; conditions: 5 μM, 72 h
# [5] = system: A549 NSCLC cells; test: Soft-agar colony formation, anchorage-independent culture; assay type: cell-based, human; conditions: between 0.5 (p < 0.05) and 5 (p < 0.01) μM, 38 days
# [6] = system: U373 GBM cells; test: Actin cytoskeleton organization by computer-assisted fluorescence microscopy; assay type: cell-based, human; conditions: 5 μM for 6 hrs
# [7] = system: U373 GBM cells; test: Flow cytometry, annexin V / propidium iodide staining; assay type: cell-based, human; conditions: 72 hrs
# [8] = system: healthy mice; test: Chronic maximal tolerated dose in healthy mice; assay type: in vivo, mouse; conditions: i.v. 5, 10, 20, 40 and 80 mg/kg once a day during 5 consecutive days; 28 days
# [9] = system: CYP3A4; conditions: cited from earlier work
# [10] = system: SKMEL-28 melanoma cells; test: MTT colorimetric assay, in vitro growth inhibition; assay type: cell-based, human
# [11] = system: A549 non-small-cell-lung cancer (NSCLC) cells; test: MTT colorimetric assay, in vitro growth inhibition; assay type: cell-based, human
# [12] = system: OE21 esophageal cancer cells; test: MTT colorimetric assay, in vitro growth inhibition; assay type: cell-based, human
# [13] = system: Hs683 anaplastic oligodendroglioma cells; test: MTT colorimetric assay, in vitro growth inhibition; assay type: cell-based, human
# [14] = system: U373 glioblastoma (GBM) cells; test: MTT colorimetric assay, in vitro growth inhibition; assay type: cell-based, human; conditions: 72 h
# [15] = system: B16F10 melanoma cells; test: MTT colorimetric assay, in vitro growth inhibition; assay type: cell-based, mouse
# [16] = system: Cancer Cell Lines (A549, OE21, Hs683, U373, SKMEL, B16F10); test: MTT colorimetric assay, mean over six cancer cell lines; assay type: cell-based; conditions: read-out: IC50 In Vitro Growth Inhibitory Values, Cancer Cell Lines, Mean ± SEM
# [17] = system: MCF-7 breast cancer cells; test: Flow cytometry, annexin V / propidium iodide staining; assay type: cell-based, human; conditions: 1 μM for 72 hrs, positive control
# [18] = system: glioma cells, which display resistance to proapoptotic stimuli; conditions: 1 μM; cited from earlier work
# [19] = read-out: In Vitro IC50 Growth Inhibitory Values, SKMEL, MTT, 72 h, concentrations of up to 10 μM
# [20] = read-out: In Vitro IC50 Growth Inhibitory Values, A549, MTT, 72 h, concentrations of up to 10 μM
# [21] = read-out: In Vitro IC50 Growth Inhibitory Values, OE21, MTT, 72 h, concentrations of up to 10 μM
# [22] = read-out: In Vitro IC50 Growth Inhibitory Values, Hs683, MTT, 72 h, concentrations of up to 10 μM
# [23] = read-out: In Vitro IC50 Growth Inhibitory Values, U373, MTT, concentrations of up to 10 μM
# [24] = read-out: In Vitro IC50 Growth Inhibitory Values, B16F10, MTT, 72 h, concentrations of up to 10 μM
compound,measurement,setting,value
"O[C@H]1[C@H]2c3cc4c(cc3CN3CCC(=C[C@@H]1O)[C@H]23)OCO4 [compound 1, (1S,2S,12bS,12cS)-1,2-Diol,2,4,5,7,12b,12c-hexahydro-1H-[1,3]dioxolo[4,5-j]pyrrolo[3,2,1-de]phenanthridine]",IC50,[1],> 100 µM
same,Therapeutic ratio,[2]; MTT IC50,> 15
same,Therapeutic ratio,"[2]; MTT IC50, listed as Lycorine",at least 15
same,Therapeutic ratio,"[2]; MTT IC50, listed as lycorine",15
same,in vitro growth inhibitory activity based on global growth rate (GGR),[3],marked in vitro growth inhibitory activity
same,in vitro growth inhibitory activity based on global growth rate (GGR),[4],marked in vitro growth inhibitory activity
same,colony formation on soft agar,[5],significantly impairs colony formation
same,levels of polymerized actin,[6],markedly increased the levels of polymerized actin
same,pro-apoptotic effects (AV+ cells),[7]; 5 μM or 50 μM,did not induce pro-apoptotic effects
same,non-apoptotic cell death (AV-/PI+ cells),[7]; 50 μM,induced non-apoptotic cell death
same,"toxicity (body weight, death)",[8],no gross toxicity
same,CYP3A4 inhibitory activity,[9],no CYP3A4 inhibitory activity
"CC(=O)O[C@H]1[C@H]2c3cc4c(cc3CN3CCC(=C[C@@H]1OC(C)=O)[C@H]23)OCO4 [compound 3, (1S,2S,12bS,12cS)-1,2-Diol-2,4,5,7,12b,12c-hexahydro-1H-[1,3]dioxolo[4,5-j]pyrrolo[3,2,1-de]phenanthridine-1,2-diacetate]",IC50,[10]; [19],> 10 µM
"CC(=O)O[C@H]1C=C2CCN3Cc4cc5c(cc4[C@H]([C@@H]1O)[C@@H]23)OCO5 [compound 5, (1S,2S,12bS,12cS)-1,2-Diol-2,4,5,7,12b,12c-hexahydro-1H-[1,3]dioxolo[4,5-j]pyrrolo[3,2,1-de]phenanthridine-2-acetate]",IC50,"[11]; Homo sapiens, A549, 72 h, read-out: IC50 In Vitro Growth Inhibitory Values",47.6 ± 2.3 µM
same,IC50,"[12]; Homo sapiens, OE21, 72 h, read-out: IC50 In Vitro Growth Inhibitory Values",77.4 ± 3.1 µM
same,IC50,"[13]; Homo sapiens, Hs 683, 72 h, read-out: IC50 In Vitro Growth Inhibitory Values",43 ± 2 µM
same,IC50,"[14]; Homo sapiens, U373 MG, read-out: IC50 In Vitro Growth Inhibitory Values",63.1 ± 4.1 µM
same,IC50,"[15]; Mus musculus, B16-F10, 72 h, read-out: IC50 In Vitro Growth Inhibitory Values",37.1 ± 2.8 µM
same,IC50,[16],59.3 ± 8.2 µM
same,IC50,[1],> 96.2 µM
same,Therapeutic ratio,[2]; MTT IC50,> 2
"O[C@H]1[C@H]2c3cc4c(cc3CN3CCC(=C[C@@H]1Cl)[C@H]23)OCO4 [compound 6, (1S,2S,12bS,12cS)-1-ol-2-Chloro-2,4,5,7,12b,12c-hexahydro-1H-[1,3]Dioxolo[4,5-j]pyrrolo[3,2,1-de]phenanthridine]",IC50,[1],> 72.7 µM
same,Therapeutic ratio,[2]; MTT IC50,> 11
"CC(=O)O[C@H]1[C@H]2c3cc4c(cc3CN3CC[C@H](C[C@@H]1OC(C)=O)[C@H]23)OCO4 [compound 9, (1S,2S,3aR,12bS,12cR)-1,2-Diol-2,3,3a,4,5,7,12b,12c-octahydro-1H-[1,3]dioxolo[4,5-j]pyrrolo[3,2,1-de]phenanthridine diacetate]",IC50,[11]; [20],> 10 µM
same,IC50,[12]; [21],> 10 µM
same,IC50,[13]; [22],> 10 µM
same,IC50,[14]; [23],> 10 µM
same,IC50,[10]; [19],> 10 µM
same,IC50,[15]; [24],> 10 µM
"CC(=O)O[C@H]1[C@H]2c3cc4c(cc3CN3CC[C@@H](C[C@@H]1OC(C)=O)[C@H]23)OCO4 [compound 11, (1α,2β,12β)-1,2-Diol-9,10-[methylenebis(oxy)]-galanthan-diacetate]",IC50,[11]; [20],> 10 µM
same,IC50,[12]; [21],> 10 µM
same,IC50,[13]; [22],> 10 µM
same,IC50,[14]; [23],> 10 µM
same,IC50,[10]; [19],> 10 µM
same,IC50,[15]; [24],> 10 µM
"C1=C2CCN3Cc4cc5c(cc4[C@H]([C@@H]4O[C@H]14)[C@@H]23)OCO5 [compound 14, (1α,2α)-3,12-didehydro-1,2-epoxy-9,10-[methylenebis(oxy)]-galanthan]",IC50,[16]; mean of six cancer cell lines,5.3 ± 1.2 µM
same,IC50,[1]; mean of three normal cell lines,24.9 ± 8.2 µM
same,Therapeutic ratio,[2]; MTT IC50,5
"COc1cc2c(cc1O)[C@@H]1[C@H](O)[C@@H](O)C=C3CCN(C2)[C@H]31 [compound 18, (1S,2S,11bS,11cS)-1,2,10-triol-2,4,5,7,11b,11c-hexahydro-9-methoxy-1H-pyrrolo[3,2,1-de]phenanthridine]",IC50,[16],9 ± 1.3 µM
same,IC50,[1],63.3 ± 7.3 µM
same,Therapeutic ratio,[2]; MTT IC50,7
"c1cc2c3c(c1)-c1cc4c(cc1CN3CC2)OCO4 [compound 20, 4,5-dihydro-7H-[1,3]Dioxolo[4,5-j]pyrrolo[3,2,1-de]phenanthridine]",IC50,"[10]; Homo sapiens, SK-MEL-28, 72 h, read-out: IC50 In Vitro Growth Inhibitory Values",20.9 ± 1.2 µM
same,IC50,[16],11.6 ± 3.4 µM
same,Therapeutic ratio,[2]; MTT IC50,2
"COC1=C[C@@H]2CCN3Cc4cc5c(cc4[C@@H]([C@H]23)[C@@H]1O)OCO5 [compound 22, (1S,3aS,12bS,12cS)-1-ol-2-methoxy-3a,4,5,7,12b,12c-hexahydro-1H-[1,3]Dioxolo[4,5-j]pyrrolo[3,2,1-de]phenanthridine]",IC50,[1],> 99.2 µM
same,Therapeutic ratio,[2]; MTT IC50,> 13
O=C1N[C@@H]2C(=C[C@H](O)[C@@H](O)[C@H]2O)c2cc3c(c(O)c21)OCO3 [narciclasine],pro-apoptotic effects (AV/PI staining),[17],induced significant pro-apoptotic effects
same,apoptosis induction,[18],unable to induce apoptosis
same,CYP3A4 inhibitory activity,[9],does
